Legend:
[1] = test system: Rattus norvegicus; experiment: Distribution in rat spleen 8 hr after intravenous administration, injected dose/gm; assay type: ADME, organism-based; conditions: in vivo
Summary of the method: (§1)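 Female Sprague-Dawley rats (300-320 g) under light ether anesthesia received a single injection of [77Br]-labeled tracer (50-100 µCi in 0.1 mL 0.9% NaCl, pH 3) into the femoral vein. Groups of five were decapitated at set times after a cardiac-puncture blood sample. Organs were dissected, blotted and weighed, and counted in a NaI(Tl) well γ-counter. Values are %ID/g against an injectate standard, mean ± SD (n=5).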

[2] = test system: Rattus norvegicus; experiment: Distribution in rat skin 5 min after intravenous administration, injected dose/gm; assay type: ADME, organism-based; conditions: in vivo; summary of the method: as §1
[3] = test system: Rattus norvegicus; experiment: Distribution in rat spleen 6 hr after intravenous administration, injected dose/gm; assay type: ADME, organism-based; conditions: in vivo; summary of the method: as §1
[4] = test system: Rattus norvegicus; experiment: Distribution in rat uterus 8 hr after intravenous administration, injected dose/gm; assay type: ADME, organism-based; conditions: in vivo; summary of the method: as §1
[5] = test system: Rattus norvegicus; experiment: Distribution in brain of rat, 2 hr after intravenous administered, injected dose/gm; assay type: ADME, organism-based; conditions: in vivo
Summary of the method: (§2)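 [77Br]Bromperidol at high specific activity (50-100 µCi in 0.1 mL 0.9% NaCl, pH 3) given into the femoral vein of 300-320-g female Sprague-Dawley rats under light ether anesthesia. At each time point, groups of five were decapitated after cardiac-puncture blood sampling. Organs were dissected, blotted, weighed and gamma-counted against an injectate standard. Values are % injected dose/g, mean ± SD, n=5.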

[6] = test system: Rattus norvegicus; experiment: Distribution in rat intestine 5 min after intravenous administration, injected dose/gm; assay type: ADME, organism-based; conditions: in vivo; summary of the method: as §2
[7] = test system: Rattus norvegicus; experiment: Distribution in rat spleen 4 hr after intravenous administration, injected dose/gm; assay type: ADME, organism-based; conditions: in vivo; summary of the method: as §1
[8] = test system: Rattus norvegicus; experiment: Distribution in rat muscle 5 min after intravenous administration, injected dose/gm; assay type: ADME, organism-based, Muscle tissue; conditions: in vivo; summary of the method: as §1
[9] = test system: Rattus norvegicus; experiment: Distribution in rat uterus 4 hr after intravenous administration, injected dose/gm; assay type: ADME, organism-based; conditions: in vivo; summary of the method: as §1
[10] = test system: Rattus norvegicus; experiment: Distribution in rat intestine 4 hr after intravenous administration, injected dose/gm; assay type: ADME, organism-based; conditions: in vivo; summary of the method: as §2
[11] = test system: Rattus norvegicus; experiment: Distribution in rat skin 15 min after intravenous administration, injected dose/gm; assay type: ADME, organism-based; conditions: in vivo, 0.25 h; summary of the method: as §1
[12] = test system: Rattus norvegicus; experiment: Distribution in rat liver 4 hr after intravenous administration, injected dose/gm; assay type: ADME, organism-based; conditions: in vivo; summary of the method: as §1
[13] = test system: Rattus norvegicus; experiment: Distribution in rat kidney, 30 min after intravenous administration, injected dose/gm; assay type: ADME, organism-based; conditions: in vivo, 0.5 h; summary of the method: as §2
[14] = test system: Rattus norvegicus; experiment: Distribution in rat kidney, 5 min after intravenous administration, injected dose/gm; assay type: ADME, organism-based; conditions: in vivo; summary of the method: as §2
[15] = test system: Rattus norvegicus; experiment: Distribution in rat kidney, 6 hr after intravenous administration, injected dose/gm; assay type: ADME, organism-based; conditions: in vivo; summary of the method: as §2
[16] = test system: Rattus norvegicus; experiment: Distribution in rat fat 4 hr after intravenous administration, injected dose/gm; assay type: ADME, organism-based, Adipose tissue; conditions: in vivo; summary of the method: as §2
[17] = test system: Rattus norvegicus; experiment: Distribution in rat pancreas 30 min after intravenous administration, injected dose/gm; assay type: ADME, organism-based; conditions: in vivo, 0.5 h; summary of the method: as §1
[18] = test system: Rattus norvegicus; experiment: Distribution in blood of rat, 1 hr after intravenous administration, injected dose/gm; assay type: ADME, organism-based; conditions: in vivo; summary of the method: as §2
[19] = test system: Rattus norvegicus; experiment: Distribution in rat liver 1 hr after intravenous administration, injected dose/gm; assay type: ADME, organism-based; conditions: in vivo; summary of the method: as §2
[20] = test system: Rattus norvegicus; experiment: Distribution in rat heart 6 hr after intravenous administration, injected dose/gm; assay type: ADME, organism-based; conditions: in vivo; summary of the method: as §2
[21] = test system: Rattus norvegicus; experiment: Distribution in rat pancreas 6 hr after intravenous administration, injected dose/gm; assay type: ADME, organism-based; conditions: in vivo; summary of the method: as §1
[22] = test system: Rattus norvegicus; experiment: Distribution in brain of rat, 30 min after intravenous administered, injected dose/gm; assay type: ADME, organism-based; conditions: in vivo, 0.5 h; summary of the method: as §2
[23] = test system: Rattus norvegicus; experiment: Distribution in rat pancreas 15 min after intravenous administration, injected dose/gm; assay type: ADME, organism-based; conditions: in vivo, 0.25 h; summary of the method: as §1
[24] = test system: Rattus norvegicus; experiment: Distribution in rat fat 30 min after intravenous administration, injected dose/gm; assay type: ADME, organism-based, Adipose tissue; conditions: in vivo, 0.5 h; summary of the method: as §2
[25] = test system: Rattus norvegicus; experiment: Distribution in rat muscle 30 min after intravenous administration, injected dose/gm; assay type: ADME, organism-based, Muscle tissue; conditions: in vivo, 0.5 h; summary of the method: as §1
[26] = test system: Rattus norvegicus; experiment: Distribution in rat skin 1 hr after intravenous administration, injected dose/gm; assay type: ADME, organism-based; conditions: in vivo; summary of the method: as §1
[27] = test system: Rattus norvegicus; experiment: Distribution in rat skin 2 hr after intravenous administration, injected dose/gm; assay type: ADME, organism-based; conditions: in vivo; summary of the method: as §1
[28] = test system: Rattus norvegicus; experiment: Distribution in rat kidney, 8 hr after intravenous administration, injected dose/gm; assay type: ADME, organism-based; conditions: in vivo; summary of the method: as §2
[29] = test system: Rattus norvegicus; experiment: Distribution in rat heart 4 hr after intravenous administration, injected dose/gm; assay type: ADME, organism-based; conditions: in vivo; summary of the method: as §2
[30] = test system: Rattus norvegicus; experiment: Distribution in rat muscle 8 hr after intravenous administration, injected dose/gm; assay type: ADME, organism-based, Muscle tissue; conditions: in vivo; summary of the method: as §1
[31] = test system: Rattus norvegicus; experiment: Distribution in rat intestine 2 hr after intravenous administration, injected dose/gm; assay type: ADME, organism-based; conditions: in vivo; summary of the method: as §2
[32] = test system: Rattus norvegicus; experiment: Distribution in rat liver 6 hr after intravenous administration, injected dose/gm; assay type: ADME, organism-based; conditions: in vivo; summary of the method: as §1
[33] = test system: Rattus norvegicus; experiment: Distribution in rat spleen 30 min after intravenous administration, injected dose/gm; assay type: ADME, organism-based; conditions: in vivo, 0.5 h; summary of the method: as §1
[34] = test system: Rattus norvegicus; experiment: Distribution in rat liver 30 min after intravenous administration, injected dose/gm; assay type: ADME, organism-based; conditions: in vivo, 0.5 h; summary of the method: as §1
[35] = test system: Rattus norvegicus; experiment: Distribution in rat fat 15 min after intravenous administration, injected dose/gm; assay type: ADME, organism-based, Adipose tissue; conditions: in vivo, 0.25 h; summary of the method: as §2
[36] = test system: Rattus norvegicus; experiment: Distribution in rat skin 6 hr after intravenous administration, injected dose/gm; assay type: ADME, organism-based; conditions: in vivo; summary of the method: as §1
[37] = test system: Rattus norvegicus; experiment: Distribution in rat liver 15 min after intravenous administration, injected dose/gm; assay type: ADME, organism-based; conditions: in vivo, 0.25 h; summary of the method: as §2
[38] = test system: Rattus norvegicus; experiment: Distribution in brain of rat, 5 min after intravenous administered, injected dose/gm; assay type: ADME, organism-based; conditions: in vivo; summary of the method: as §2
[39] = test system: Rattus norvegicus; experiment: Distribution in rat lungs 15 min after intravenous administration, injected dose/gm; assay type: ADME, organism-based, Lung; conditions: in vivo, 0.25 h; summary of the method: as §1
[40] = test system: Rattus norvegicus; experiment: Distribution in rat heart 30 min after intravenous administration, injected dose/gm; assay type: ADME, organism-based; conditions: in vivo, 0.5 h; summary of the method: as §2
[41] = test system: Rattus norvegicus; experiment: Distribution in rat heart 5 min after intravenous administration, injected dose/gm; assay type: ADME, organism-based; conditions: in vivo; summary of the method: as §2
[42] = test system: Rattus norvegicus; experiment: Distribution in brain of rat, 8 hr after intravenous administered, injected dose/gm; assay type: ADME, organism-based; conditions: in vivo; summary of the method: as §2
[43] = test system: Rattus norvegicus; experiment: Distribution in rat fat 5 min after intravenous administration, injected dose/gm; assay type: ADME, organism-based, Adipose tissue; conditions: in vivo; summary of the method: as §2
[44] = test system: Rattus norvegicus; experiment: Distribution in rat pancreas 4 hr after intravenous administration, injected dose/gm; assay type: ADME, organism-based; conditions: in vivo; summary of the method: as §1
[45] = test system: Rattus norvegicus; experiment: Distribution in blood of rat, 8 hr after intravenous administration, injected dose/gm; assay type: ADME, organism-based; conditions: in vivo; summary of the method: as §2
[46] = test system: Rattus norvegicus; experiment: Distribution in rat lungs 2 hr after intravenous administration, injected dose/gm; assay type: ADME, organism-based, Lung; conditions: in vivo; summary of the method: as §1
[47] = test system: Rattus norvegicus; experiment: Distribution in rat uterus 15 min after intravenous administration, injected dose/gm; assay type: ADME, organism-based; conditions: in vivo, 0.25 h; summary of the method: as §1
[48] = test system: Rattus norvegicus; experiment: Distribution in brain of rat, 1 hr after intravenous administered, injected dose/gm; assay type: ADME, organism-based; conditions: in vivo; summary of the method: as §2
[49] = test system: Rattus norvegicus; experiment: Distribution in rat muscle 4 hr after intravenous administration, injected dose/gm; assay type: ADME, organism-based, Muscle tissue; conditions: in vivo; summary of the method: as §1
[50] = test system: Rattus norvegicus; experiment: Distribution in rat heart 8 hr after intravenous administration, injected dose/gm; assay type: ADME, organism-based; conditions: in vivo; summary of the method: as §2

O=C(CCCN1CCC(O)(c2ccc(Br)cc2)CC1)c1ccc(F)cc1 [BROMPERIDOL]
Distribution [1]: 1.86%
Distribution [2]: 0.15%
Distribution [3]: 1.76%
Distribution [4]: 1.15%
Distribution [5]: 1.85%
Distribution [6]: 0.39%
Distribution [7]: 1.92%
Distribution [8]: 0.32%
Distribution [9]: 1.07%
Distribution [10]: 0.76%
Distribution [11]: 0.19%
Distribution [12]: 4.08%
Distribution [13]: 5.01%
Distribution [14]: 4.96%
Distribution [15]: 1.93%
Distribution [16]: 0.15%
Distribution [17]: 5.2%
Distribution [18]: 0.06%
Distribution [19]: 2.99%
Distribution [20]: 0.39%
Distribution [21]: 2.83%
Distribution [22]: 2.82%
Distribution [23]: 4.72%
Distribution [24]: 0.2%
Distribution [25]: 0.23%
Distribution [26]: 0.2%
Distribution [27]: 0.17%
Distribution [28]: 1.77%
Distribution [29]: 0.36%
Distribution [30]: 0.1%
Distribution [31]: 0.82%
Distribution [32]: 4.16%
Distribution [33]: 4.43%
Distribution [34]: 2.5%
Distribution [35]: 0.16%
Distribution [36]: 0.14%
Distribution [37]: 2.19%
Distribution [38]: 2.26%
Distribution [39]: 6.29%
Distribution [40]: 1.07%
Distribution [41]: 2.29%
Distribution [42]: 1.29%
Distribution [43]: 0.05%
Distribution [44]: 3.51%
Distribution [45]: 0.02%
Distribution [46]: 2.1%
Distribution [47]: 2.24%
Distribution [48]: 2.48%
Distribution [49]: 0.12%
Distribution [50]: 0.3%
